Results reported in ChEMBL document CHEMBL1137710, “Synthesis and in vitro antitumor activity of new quinoxaline derivatives” (2009).

Assays:
Assay type in all cases: functional
[1] = system: UACC-257; test: Growth inhibition of human UACC257 cells after 48 hrs by sulforhodamine B assay; conditions: UACC-257, 48 h; for CC50: read-out: pLC50 (the source's name) (converted); for TGI: read-out: pTGI (converted)
In short: (§1)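 Run in the NCI 60-human-tumour-cell-line panel, tested over a 5-log dose range. Dose–response curves gave three values per cell line, each as a log10 molar concentration: GI50 (50% inhibition of net cell growth), TGI (total inhibition of net growth) and LC50 (50% net cell death). The mean graph midpoint is the arithmetic mean over all lines, with insensitive lines entered at the highest concentration tested.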

[2] = system: SK-OV-3; test: Growth inhibition of human SKOV3 cells after 48 hrs by sulforhodamine B assay; conditions: SK-OV-3, 48 h; for CC50: read-out: pLC50 (the source's name) (converted); for TGI: read-out: pTGI (converted)
In short: (§2)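 NCI 60-human-tumor-cell-line panel, with compounds tested over a 5-log dose range. Values are taken from dose-response curves as log10 molar concentrations: GI50 is 50% net growth inhibition, TGI is total growth inhibition, and LC50 is 50% net cell death.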

[3] = system: SF-268; test: Anticancer activity against human SF268 cells assessed as cell growth at 100 uM after 48 hrs by sulforhodamine B assay; conditions: SF-268, 48 h, read-out: Activity
[4] = system: SF-539; test: Growth inhibition of human SF539 cells after 48 hrs by sulforhodamine B assay; conditions: SF-539, 48 h; for TGI: read-out: pTGI (converted); in short: as §2
[5] = system: HCT-15; test: Growth inhibition of human HCT15 cells after 48 hrs by sulforhodamine B assay; conditions: HCT-15, 48 h; in short: as §2
[6] = system: MCF7; test: Growth inhibition of human MCF7 cells after 48 hrs by sulforhodamine B assay; conditions: MCF7, 48 h; for CC50: read-out: pLC50 (the source's name) (converted); for TGI: read-out: pTGI (converted); in short: as §2
[7] = system: EKVX; test: Growth inhibition of human EKVX cells after 48 hrs by sulforhodamine B assay; in short: as §2
[8] = system: NCI-H226; test: Growth inhibition of human NCI-H226 cells after 48 hrs by sulforhodamine B assay; conditions: NCI-H226, 48 h; for TGI: read-out: pTGI (converted); in short: as §2
[9] = system: NCI-H460; test: Growth inhibition of human NCI-H460 cells after 48 hrs by sulforhodamine B assay; conditions: NCI-H460, 48 h; for TGI: read-out: pTGI (converted); in short: as §2
[10] = system: OVCAR-3; test: Growth inhibition of human OVCAR-3 cells after 48 hrs by sulforhodamine B assay; conditions: OVCAR-3, 48 h; for CC50: read-out: pLC50 (the source's name) (converted); for TGI: read-out: pTGI (converted); in short: as §2
[11] = system: NCI-H23; test: Growth inhibition of human NCI-H23 cells after 48 hrs by sulforhodamine B assay; conditions: NCI-H23, 48 h; for TGI: read-out: pTGI (converted); in short: as §2
[12] = system: CCRF-CEM; test: Growth inhibition of human CCRF-CEM cells after 48 hrs by sulforhodamine B assay; conditions: for TGI: read-out: pTGI (converted); in short: as §2
[13] = system: Malme-3M; test: Growth inhibition of human MALME-3M cells after 48 hrs by sulforhodamine B assay; conditions: for CC50: read-out: pLC50 (the source's name) (converted); for TGI: read-out: pTGI (converted); in short: as §2
[14] = system: SK-MEL-2; test: Growth inhibition of human SK-MEL-2 cells after 48 hrs by sulforhodamine B assay; conditions: SK-MEL-2, 48 h; for CC50: read-out: pLC50 (the source's name) (converted); for TGI: read-out: pTGI (converted); in short: as §2
[15] = system: KM12; test: Growth inhibition of human KM12 cells after 48 hrs by sulforhodamine B assay; conditions: KM12, 48 h; for TGI: read-out: pTGI (converted); in short: as §2
[16] = system: UACC-62; test: Growth inhibition of human UACC62 cells after 48 hrs by sulforhodamine B assay; conditions: UACC-62, 48 h; for CC50: read-out: pLC50 (the source's name) (converted); for TGI: read-out: pTGI (converted); in short: as §1
[17] = system: T47D; test: Growth inhibition of human T47D cells after 48 hrs by sulforhodamine B assay; conditions: for CC50: read-out: pLC50 (the source's name) (converted); for TGI: read-out: pTGI (converted); in short: as §1
[18] = system: SNB-19; test: Growth inhibition of human SNB19 cells after 48 hrs by sulforhodamine B assay; conditions: SNB-19, 48 h; for TGI: read-out: pTGI (converted); in short: as §1
[19] = system: A498; test: Growth inhibition of human A498 cells after 48 hrs by sulforhodamine B assay; conditions: A498, 48 h; for CC50: read-out: pLC50 (the source's name) (converted); for TGI: read-out: pTGI (converted); in short: as §2
[20] = system: UO-31; test: Growth inhibition of human UO31 cells after 48 hrs by sulforhodamine B assay; conditions: UO-31, 48 h; for CC50: read-out: pLC50 (the source's name) (converted); for TGI: read-out: pTGI (converted); in short: as §1
[21] = system: SR; test: Growth inhibition of human SR cells after 48 hrs by sulforhodamine B assay; conditions: for TGI: read-out: pTGI (converted); in short: as §1
[22] = Growth inhibition of human […] cells after 48 hrs by sulforhodamine B assay; conditions: for TGI: read-out: pTGI (converted); in short: as §2
[23] = system: HL-60(TB); test: Growth inhibition of human HL-60(TB) cells after 48 hrs by sulforhodamine B assay; conditions: HL-60, 48 h; for TGI: read-out: pTGI (converted)
In short: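 Tested only on compounds active in a three-line prescreen, in the NCI 60-human-tumour-cell-line panel over a 5-log dose range. Values come from dose–response curves as log10 molar GI50, the concentration inhibiting 50% net cell growth. Log10 TGI (total growth inhibition) and log10 LC50 (50% net cell death) were derived too. Mean graph midpoints include insensitive lines at the highest concentration tested.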

[24] = system: HOP-62; test: Growth inhibition of human HOP62 cells after 48 hrs by sulforhodamine B assay; conditions: HOP-62, 48 h; for TGI: read-out: pTGI (converted); in short: as §2
[25] = system: ACHN; test: Growth inhibition of human ACHN cells after 48 hrs by sulforhodamine B assay

Work on `Nc1cc(N)c2nc(-c3ccccc3)c(NCc3ccc(Cl)c(Cl)c3)nc2c1` yielded a GI50 [1] of 4.57 µM, a CC50 [1] of 43.7 µM and a TGI [1] of 15.8 µM. It also gave a GI50 [2] of 18.6 µM, a CC50 [2] of 69.2 µM and a TGI [2] of 36.3 µM. The growth at 100 µM [3] was 0%, the GI50 [4] was 4.57 µM and the LC50 [4] was 83.2 µM. For the same compound, the TGI [4] was 18.6 µM, the GI50 [5] was 4.68 µM and the LC50 [5] was > 100 µM. The TGI ([5]; read-out: pTGI (converted)) was > 100 µM, the GI50 [6] was 12.3 µM and the CC50 [6] was > 100 µM. The TGI [6] was 53.7 µM, the GI50 [7] was 11 µM and the LC50 (50% net cell kill) [7] was > 100 µM. For the same compound, the TGI ([7]; read-out: pTGI (converted)) was 38.9 µM, the GI50 [8] was 22.4 µM and the LC50 [8] was 95.5 µM. For the same compound, the TGI [8] was 46.8 µM, the GI50 [9] was 20.9 µM and the LC50 (50% net cell kill) [9] was > 100 µM. It also gave a TGI [9] of 46.8 µM, a GI50 [10] of 2.63 µM and a CC50 [10] of 31.6 µM. The TGI [10] was 6.92 µM, the GI50 [11] was 14.1 µM and the LC50 (50% net cell kill concentration) [11] was 55 µM. It also gave a TGI [11] of 27.5 µM, a GI50 [12] of 0.132 µM and an LC50 [12] of 17.4 µM. It also gave a TGI [12] of 1.82 µM, a GI50 [13] of 3.39 µM and a CC50 [13] of 50.1 µM. It also gave a TGI [13] of 13.8 µM, a GI50 [14] of 1.91 µM and a CC50 [14] of 9.55 µM. For the same compound, the TGI [14] was 4.27 µM, the GI50 [15] was 3.39 µM and the LC50 (50% net cell kill) [15] was > 100 µM. The TGI [15] was 21.4 µM, the GI50 [16] was 14.1 µM and the CC50 [16] was 67.6 µM. For the same compound, the TGI [16] was 30.9 µM, the GI50 [17] was 19.5 µM and the CC50 [17] was > 100 µM. For the same compound, the TGI [17] was 55 µM, the GI50 [18] was 22.4 µM and the LC50 [18] was > 100 µM. It also gave a TGI [18] of 51.3 µM, a GI50 [19] of 17.4 µM and a CC50 [19] of 60.3 µM. For the same compound, the TGI [19] was 32.4 µM, the GI50 [20] was 4.17 µM and the CC50 [20] was > 100 µM. The TGI [20] was > 100 µM, the GI50 [21] was 1.62 µM and the LC50 (concentration giving 50% net cell death) [21] was > 100 µM. The TGI [21] was 6.03 µM, the GI50 [22] was 1.66 µM and the LC50 [22] was 8.32 µM. For the same compound, the TGI [22] was 3.72 µM, the GI50 [23] was 1.82 µM and the LC50 [23] was > 100 µM. For the same compound, the TGI [23] was 7.94 µM, the GI50 [24] was 15.8 µM and the LC50 [24] was 64.6 µM. The TGI [24] was 31.6 µM.
With `Nc1cc(N)c2nc(-c3ccccc3)c(Sc3ccc(Cl)c(Cl)c3)nc2c1` the GI50 [1] was 17.8 µM, the CC50 [1] was > 100 µM and the TGI [1] was 58.9 µM. For the same compound, the GI50 [2] was 14.8 µM, the CC50 [2] was > 100 µM and the TGI [2] was 39.8 µM. The growth at 100 µM [3] was 11%, the GI50 [4] was 14.5 µM and the LC50 [4] was > 100 µM. For the same compound, the TGI [4] was 41.7 µM, the GI50 [6] was 5.25 µM and the CC50 [6] was > 100 µM. For the same compound, the TGI [6] was 38 µM, the GI50 [8] was 3.02 µM and the LC50 [8] was > 100 µM. For the same compound, the TGI [8] was 9.12 µM, the GI50 [9] was 10.5 µM and the LC50 (50% net cell kill) [9] was > 100 µM. The TGI [9] was 33.9 µM, the GI50 [10] was 11.7 µM and the CC50 [10] was > 100 µM. It also gave a TGI [10] of 46.8 µM, a GI50 [11] of 12.6 µM and an LC50 (50% net cell kill concentration) [11] of 95.5 µM. The TGI [11] was 34.7 µM, the GI50 [12] was 2.51 µM and the LC50 [12] was > 100 µM. The TGI [12] was > 100 µM, the GI50 [13] was 19.5 µM and the CC50 [13] was > 100 µM. The TGI [13] was 50.1 µM, the GI50 [14] was 6.17 µM and the CC50 [14] was > 100 µM. The TGI [14] was 30.9 µM, the GI50 [15] was 11.2 µM and the LC50 (50% net cell kill) [15] was > 100 µM. For the same compound, the TGI [15] was > 100 µM, the GI50 [16] was 6.76 µM and the CC50 [16] was > 100 µM. For the same compound, the TGI [16] was 42.7 µM, the GI50 [17] was 13.2 µM and the CC50 [17] was > 100 µM. The TGI [17] was > 100 µM, the GI50 [18] was 17 µM and the LC50 [18] was > 100 µM. For the same compound, the TGI [18] was 57.5 µM, the GI50 [19] was 17 µM and the CC50 [19] was 57.5 µM. For the same compound, the TGI [19] was 30.9 µM, the GI50 [20] was 3.8 µM and the CC50 [20] was > 100 µM. The TGI [20] was > 100 µM, the GI50 [21] was 4.68 µM and the LC50 (concentration giving 50% net cell death) [21] was > 100 µM. For the same compound, the TGI [21] was 35.5 µM, the GI50 [22] was 3.8 µM and the LC50 [22] was > 100 µM. For the same compound, the TGI [22] was 31.6 µM, the GI50 [23] was 7.94 µM and the LC50 [23] was > 100 µM. The TGI [23] was > 100 µM, the GI50 [25] was 1.7 µM and the CC50 ([25]; read-out: pLC50 (the source's name) (converted)) was 5.62 µM. For the same compound, the TGI ([25]; read-out: pTGI (converted)) was 3.09 µM, the GI50 [24] was 12.3 µM and the LC50 [24] was > 100 µM. For the same compound, the TGI [24] was 77.6 µM.
